Results gathered from unrelated publications.
FGFR3: Fibroblast growth factor receptor 3 (FGFR3, Homo sapiens, UniProt P22607)
FGFR3 G697C: Fibroblast growth factor receptor 3 (FGFR3, Homo sapiens, UniProt P22607, G697C)

SMILES | target | assay | conditions | quantity | result
N#Cc1ccc(NC(=O)Nc2ccccc2)cc1 | FGFR3 | cell-free assay, competition with immobilised ligand | 25 µM | remaining binding | 100%
COc1ccc2oc(-c3ccc4nc(N)oc4c3)c/c(=N\c3ccccc3NC(=O)CCN)c2c1 | FGFR3 | binding | 1 µM | remaining binding | 107%
C1=C/COCc2cc(ccc2OCCN2CCCC2)Nc2nccc(n2)-c2cccc(c2)COC/1 | FGFR3 G697C | binding | 0.1 µM | remaining binding | 100%
CO[C@@H]1[C@H](N(C)C(=O)c2ccccc2)C[C@H]2O[C@]1(C)n1c3ccccc3c3c4c(c5c6ccccc6n2c5c31)C(=O)NC4 | FGFR3 | enzyme activity, inhibitor | 1 µM | inhibition | 3%
C#Cc1cnc(Nc2ccnc(CO)c2)nc1Nc1ccccc1S(C)(=O)=NC#N (stereo not drawn) | FGFR3 | cell-free assay | 1 µM | remaining signal | 28%
Cc1ccc(NC(=O)c2ccnc(C(F)(F)F)c2)cc1-c1cc(OCCO)nc(N2CCOCC2)c1 | FGFR3 | binding, competition with immobilised ligand | 1 µM | remaining binding | 90%
C=CC(=O)N1CCC([C@@H]2CCNc3c(C(N)=O)c(-c4ccc(Oc5ccccc5)cc4)nn32)CC1 | FGFR3 G697C | cell-free assay | 1 µM | inhibition | 14%
C[C@H]1CC[C@H](n2c3cnccc3c3cnc(Nc4ccc5c(n4)CCN(C(=O)CO)C5)nc32)CC1 | FGFR3 | cell-free assay, competition with immobilised ligand | 1 µM | remaining binding | 100%
CCCCC(=O)Nc1ccc(-c2ccc3ncn(CCC)c(=O)c3c2)cn1 | FGFR3 | binding, competition with immobilised ligand | 0.5 µM | remaining binding | 96%
